Molecular target: T1, Bifunctional epoxide hydrolase 2 (Homo sapiens, UniProt P34913)
T1 sequence (P34913 whole entry): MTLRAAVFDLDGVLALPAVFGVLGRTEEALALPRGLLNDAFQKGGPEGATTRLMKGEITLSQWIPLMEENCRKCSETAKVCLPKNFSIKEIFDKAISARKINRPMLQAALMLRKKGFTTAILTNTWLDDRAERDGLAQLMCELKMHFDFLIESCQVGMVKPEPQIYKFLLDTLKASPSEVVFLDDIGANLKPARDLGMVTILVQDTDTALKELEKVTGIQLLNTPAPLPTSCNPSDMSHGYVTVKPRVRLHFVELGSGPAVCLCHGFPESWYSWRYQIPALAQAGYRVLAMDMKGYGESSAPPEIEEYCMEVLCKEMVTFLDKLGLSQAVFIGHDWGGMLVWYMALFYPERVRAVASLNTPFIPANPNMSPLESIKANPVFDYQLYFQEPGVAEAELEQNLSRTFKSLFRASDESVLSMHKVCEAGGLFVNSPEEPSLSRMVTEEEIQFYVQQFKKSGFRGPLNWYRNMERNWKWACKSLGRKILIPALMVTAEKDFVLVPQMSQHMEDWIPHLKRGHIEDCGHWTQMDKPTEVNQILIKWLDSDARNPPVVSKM
Experiment: Inhibition of human soluble epoxide hydrolase by kinetic fluorescent assay
How it was run: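 Kinetic fluorescent read-out; each value is the mean of three separate experiments.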

| IC50 | Structure (SMILES) |
| --- | --- |
| 56 nM | CC(NC(=O)Nc1ccccc1F)C12CC3CC(CC(C3)C1)C2 (configuration not stated) |
| 94 nM | O=C(Nc1ccc(C23CC4CC(CC(C4)C2)C3)cc1)Nc1ccccc1F |
